From ChEMBL document CHEMBL1157730, “Diaryl piperidines as CB1 receptor antagonists” (Bioorg Med Chem Lett, 2010)

Columns and labels:
Cannabinoid receptor 1 = Cannabinoid receptor 1 (Homo sapiens, UniProt P21554); assay: Binding affinity to human CB1 receptor
Cannabinoid receptor 2 [1] = target: T1, Cannabinoid receptor 2 (Homo sapiens, UniProt P34972); assay: Binding affinity to human CB2 receptor
Mus musculus [2] = assay: Reduction of food intake in DIO mouse model at 3 mg/kg, po after 2 hrs relative to control; type: functional; set-up: scale not given: the % may be the effect or the level left
In short: (§1)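 Fed diet-induced obese mice; oral dosing 1 h before dark onset; food intake measured at 2, 4, 6 and 24 h and expressed as percent reduction versus vehicle-treated mice; significance threshold p<0.05.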

Mus musculus [3] = assay: Reduction of food intake in DIO mouse model at 3 mg/kg, po after 4 hrs relative to control; type: functional; set-up: scale not given: the % may be the effect or the level left; in short: as §1
Mus musculus [4] = assay: Reduction of food intake in DIO mouse model at 3 mg/kg, po after 6 hrs relative to control; type: functional; set-up: scale not given: the % may be the effect or the level left; in short: as §1
Mus musculus [5] = assay: Reduction of food intake in DIO mouse model at 3 mg/kg, po after 24 hrs relative to control; type: functional; set-up: scale not given: the % may be the effect or the level left; in short: as §1
[6] = Drug level in DIO mouse plasma at 3 mg/kg, po after 24 hrs; type: ADME, organism-based; set-up: dose 3 mg/kg, route oral; conditions: read-out: Drug uptake
In short: (§2)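 Diet-induced obese mice dosed orally at 3 mg/kg, 1 h before dark onset; total drug concentrations in plasma (ng/mL) and brain (ng/g) measured at the 24-h time point.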

[7] = Drug level in DIO mouse brain at 3 mg/kg, po after 24 hrs; type: ADME, organism-based; set-up: dose 3 mg/kg, route oral; conditions: read-out: Drug uptake; in short: as §2
Cannabinoid receptor 2 [8] = target: T1, Cannabinoid receptor 2; assay: Binding affinity to human CB2 receptor at 1 uM

Chain of Cannabinoid receptor 1 (P21554 whole entry): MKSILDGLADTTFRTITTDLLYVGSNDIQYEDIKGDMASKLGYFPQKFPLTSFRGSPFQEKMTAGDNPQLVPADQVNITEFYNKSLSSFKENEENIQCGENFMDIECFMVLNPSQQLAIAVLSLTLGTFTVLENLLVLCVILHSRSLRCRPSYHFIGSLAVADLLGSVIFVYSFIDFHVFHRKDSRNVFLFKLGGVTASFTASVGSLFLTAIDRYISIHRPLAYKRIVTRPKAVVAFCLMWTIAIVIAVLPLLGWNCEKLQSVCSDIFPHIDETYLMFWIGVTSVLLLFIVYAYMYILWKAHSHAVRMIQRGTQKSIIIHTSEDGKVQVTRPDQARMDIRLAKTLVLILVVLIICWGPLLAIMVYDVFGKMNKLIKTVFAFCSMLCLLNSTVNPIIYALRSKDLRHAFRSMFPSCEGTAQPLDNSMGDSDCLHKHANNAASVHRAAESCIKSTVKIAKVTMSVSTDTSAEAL
T1 sequence (P34972 whole entry): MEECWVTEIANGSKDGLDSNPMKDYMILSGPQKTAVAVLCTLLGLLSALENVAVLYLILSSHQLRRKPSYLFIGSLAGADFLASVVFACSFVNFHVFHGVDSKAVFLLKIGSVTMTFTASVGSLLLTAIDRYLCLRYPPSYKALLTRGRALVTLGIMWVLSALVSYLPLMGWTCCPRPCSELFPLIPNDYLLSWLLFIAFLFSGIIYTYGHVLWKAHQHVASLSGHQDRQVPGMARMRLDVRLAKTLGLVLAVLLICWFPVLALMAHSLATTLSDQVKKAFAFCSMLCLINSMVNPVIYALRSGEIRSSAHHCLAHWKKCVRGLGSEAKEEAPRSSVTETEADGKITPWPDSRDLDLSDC

O=S(=O)(NCCC1CCC(c2ccc(Cl)cc2Cl)N(c2ccc(Cl)cc2)C1)C1CC1 (single isomer, unassigned; enantiomer 2)
Ki (Cannabinoid receptor 1): 57 nM | Ki (Cannabinoid receptor 2 [1]): > 2400 nM

N#Cc1ccc(S(=O)(=O)NCC[C@@H]2CC[C@@H](c3ccc(Cl)cc3Cl)N(c3ccc(Cl)cc3)C2)cc1
Ki (Cannabinoid receptor 1): 4.2 nM | Ki (Cannabinoid receptor 2 [1]): > 2220 nM

CS(=O)(=O)N1CCN(C[C@@H]2CC[C@@H](c3ccc(Cl)cc3Cl)N(c3ccc(Cl)cc3)C2)CC1
Ki (Cannabinoid receptor 1): 690 nM | Ki (Cannabinoid receptor 2 [1]): > 1850 nM

O=C(NCc1ccc(Cl)cc1)[C@@H]1CC[C@@H](c2ccc(Cl)cc2Cl)N(c2ccc(Cl)cc2)C1
Ki (Cannabinoid receptor 1): 63 nM | Ki (Cannabinoid receptor 2 [1]): > 1850 nM

NCC[C@@H]1CC[C@@H](c2ccc(Cl)cc2Cl)N(c2ccc(Cl)cc2)C1
Ki (Cannabinoid receptor 1): 61 nM | Ki (Cannabinoid receptor 2 [1]): > 2220 nM

NC[C@@H]1CC[C@@H](c2ccc(Cl)cc2Cl)N(c2ccc(Cl)cc2)C1
Ki (Cannabinoid receptor 1): 133 nM | Ki (Cannabinoid receptor 2 [1]): > 1850 nM

Fc1ccc(C[C@H]2CC[C@H](c3ccc(Cl)cc3)N(c3ccc(Cl)cc3)C2)cc1F (relative stereo)
Ki (Cannabinoid receptor 1): 72 nM | Ki (Cannabinoid receptor 2 [1]): > 1770 nM

O=S(=O)(C1CC1)N1CCN(C[C@@H]2CC[C@@H](c3ccc(Cl)cc3Cl)N(c3ccc(Cl)cc3)C2)CC1
Ki (Cannabinoid receptor 1): 44 nM | Ki (Cannabinoid receptor 2 [1]): > 2220 nM

O=S(=O)(NC[C@@H]1CC[C@@H](c2ccc(Cl)cc2Cl)N(c2ccc(Cl)cc2)C1)c1cccnc1
Ki (Cannabinoid receptor 1): 6 nM | Ki (Cannabinoid receptor 2 [1]): > 1850 nM

Clc1ccc(N2C[C@H](CN3CCNCC3)CC[C@H]2c2ccc(Cl)cc2Cl)cc1
Ki (Cannabinoid receptor 1): 554 nM | Ki (Cannabinoid receptor 2 [1]): > 2000 nM

Fc1ccc(C[C@@H]2CC[C@H](c3ccc(Cl)cc3)N(c3ccc(Cl)cc3)C2)cc1F (relative stereo)
Ki (Cannabinoid receptor 1): > 1640 nM | Ki (Cannabinoid receptor 2 [1]): > 1850 nM

O=C(NC1CCC1)[C@@H]1CC[C@@H](c2ccc(Cl)cc2Cl)N(c2ccc(Cl)cc2)C1
Ki (Cannabinoid receptor 1): 33 nM | Ki (Cannabinoid receptor 2 [1]): 1380 nM

O=S(=O)(NCCC1CCC(c2ccc(Cl)cc2Cl)N(c2ccc(Cl)cc2)C1)C1CC1 (stereo in doubt; 14f)
Ki (Cannabinoid receptor 1): 3.4 nM | Ki (Cannabinoid receptor 2 [1]): > 2400 nM | Activity (Mus musculus [2]): 39% | Activity (Mus musculus [3]): 37% | Activity (Mus musculus [4]): 38% | Activity (Mus musculus [5]): 37% | concentration at 24 h [6]: 15 ng/mL | concentration at 24 h [7]: 66 ng/g

CC(C)(C)CC(=O)N1CCN(C[C@@H]2CC[C@@H](c3ccc(Cl)cc3Cl)N(c3ccc(Cl)cc3)C2)CC1
Ki (Cannabinoid receptor 1): 13 nM | Ki (Cannabinoid receptor 2 [1]): > 2400 nM | Activity (Mus musculus [2]): 0% | Activity (Mus musculus [3]): 0% | Activity (Mus musculus [4]): 3% | Activity (Mus musculus [5]): 9% | concentration at 24 h [6]: 1 ng/mL

CC(C)CNC(=O)[C@@H]1CC[C@@H](c2ccc(Cl)cc2Cl)N(c2ccc(Cl)cc2)C1
Ki (Cannabinoid receptor 1): 33 nM | Ki (Cannabinoid receptor 2 [1]): 1580 nM

O=C1[C@@H](Cc2ccc(F)c(F)c2)CC[C@H](c2ccc(Cl)cc2Cl)N1c1ccc(Cl)cc1 (relative stereo)
Ki (Cannabinoid receptor 1): 109 nM | Ki (Cannabinoid receptor 2 [1]): > 1680 nM

Fc1ccc(C[C@H]2CC[C@H](c3ccc(Cl)cc3)N(c3ccc(Cl)cc3Cl)C2)cc1F (relative stereo)
Ki (Cannabinoid receptor 1): 467 nM | Ki (Cannabinoid receptor 2 [1]): > 1850 nM

O=S(=O)(NCC[C@@H]1CC[C@@H](c2ccc(Cl)cc2Cl)N(c2ccc(Cl)cc2)C1)C1CC1
Ki (Cannabinoid receptor 1): 3.8 nM | Ki (Cannabinoid receptor 2 [1]): > 2220 nM

O=C(NC1CCCCC1)[C@@H]1CC[C@@H](c2ccc(Cl)cc2Cl)N(c2ccc(Cl)cc2)C1
Ki (Cannabinoid receptor 1): 18 nM | Ki (Cannabinoid receptor 2 [1]): 368 nM

N#Cc1ccc(C(=O)NCC[C@@H]2CC[C@@H](c3ccc(Cl)cc3Cl)N(c3ccc(Cl)cc3)C2)cc1
Ki (Cannabinoid receptor 1): 5.1 nM | Ki (Cannabinoid receptor 2 [1]): > 2450 nM

O=C1[C@@H](Cc2ccc(F)c(F)c2)CC[C@H](c2ccc(Cl)cc2)N1c1ccc(Cl)cc1 (relative stereo)
Ki (Cannabinoid receptor 1): 444 nM | Ki (Cannabinoid receptor 2 [1]): 574 nM

O=S(=O)(NC[C@@H]1CC[C@@H](c2ccc(Cl)cc2Cl)N(c2ccc(Cl)cc2)C1)c1cccc2ccccc12
Ki (Cannabinoid receptor 1): 2.3 nM | inhibition (Cannabinoid receptor 2 [8]): 5%

CCCS(=O)(=O)NC[C@@H]1CC[C@@H](c2ccc(Cl)cc2Cl)N(c2ccc(Cl)cc2)C1
Ki (Cannabinoid receptor 1): 48 nM | inhibition (Cannabinoid receptor 2 [8]): 25%

CC(=O)NCC[C@@H]1CC[C@@H](c2ccc(Cl)cc2Cl)N(c2ccc(Cl)cc2)C1
Ki (Cannabinoid receptor 1): 42 nM | Ki (Cannabinoid receptor 2 [1]): > 2400 nM

O=S(=O)(NCC[C@@H]1CC[C@@H](c2ccc(Cl)cc2Cl)N(c2ccc(Cl)cc2)C1)c1cccnc1
Ki (Cannabinoid receptor 1): 5.8 nM | Ki (Cannabinoid receptor 2 [1]): > 2220 nM

CC(C)(C)CCN1CCN(C[C@@H]2CC[C@@H](c3ccc(Cl)cc3Cl)N(c3ccc(Cl)cc3)C2)CC1
Ki (Cannabinoid receptor 1): 57 nM | Ki (Cannabinoid receptor 2 [1]): > 1500 nM

Fc1ccc(C[C@H]2CC[C@H](c3ccc(Cl)cc3Cl)N(c3ccc(Cl)cc3)C2)cc1F (relative stereo)
Ki (Cannabinoid receptor 1): 15 nM | Ki (Cannabinoid receptor 2 [1]): > 1850 nM

O=C1[C@H](Cc2ccc(F)c(F)c2)CC[C@H](c2ccc(Cl)cc2)N1c1ccc(Cl)cc1 (relative stereo)
Ki (Cannabinoid receptor 1): 714 nM | Ki (Cannabinoid receptor 2 [1]): > 1780 nM

CC(=O)N1CCN(C[C@@H]2CC[C@@H](c3ccc(Cl)cc3Cl)N(c3ccc(Cl)cc3)C2)CC1
Ki (Cannabinoid receptor 1): 451 nM | Ki (Cannabinoid receptor 2 [1]): > 1850 nM

O=C(NC[C@@H]1CC[C@@H](c2ccc(Cl)cc2Cl)N(c2ccc(Cl)cc2)C1)C1CC1
Ki (Cannabinoid receptor 1): 112 nM | inhibition (Cannabinoid receptor 2 [8]): 25%

CC(C)CCNS(=O)(=O)[C@@H]1CC[C@@H](c2ccc(Cl)cc2Cl)N(c2ccc(Cl)cc2)C1
Ki (Cannabinoid receptor 1): 9.1 nM | Ki (Cannabinoid receptor 2 [1]): 1380 nM

O=S(=O)(NC[C@@H]1CC[C@@H](c2ccc(Cl)cc2Cl)N(c2ccc(Cl)cc2)C1)C1CC1
Ki (Cannabinoid receptor 1): 158 nM | Ki (Cannabinoid receptor 2 [1]): > 1850 nM

CC(C)(C)OC(=O)N1CCN(C[C@@H]2CC[C@@H](c3ccc(Cl)cc3Cl)N(c3ccc(Cl)cc3)C2)CC1
Ki (Cannabinoid receptor 1): 8 nM | Ki (Cannabinoid receptor 2 [1]): > 1850 nM

O=S(=O)(C[C@@H]1CC[C@@H](c2ccc(Cl)cc2Cl)N(c2ccc(Cl)cc2)C1)NC1CCCCC1
Ki (Cannabinoid receptor 1): 35 nM | Ki (Cannabinoid receptor 2 [1]): 1250 nM

N#Cc1ccc(C(=O)NC[C@@H]2CC[C@@H](c3ccc(Cl)cc3Cl)N(c3ccc(Cl)cc3)C2)cc1
Ki (Cannabinoid receptor 1): 5 nM | Ki (Cannabinoid receptor 2 [1]): 1410 nM | Activity (Mus musculus [2]): 22% | Activity (Mus musculus [3]): 22% | Activity (Mus musculus [4]): 24% | Activity (Mus musculus [5]): 10% | concentration at 24 h [6]: 28 ng/mL | concentration at 24 h [7]: 12 ng/g
